Test system: MS2 coat protein
Experiment: apparent Kd, MS2 coat protein; higher = weaker binding; RNA-MaP array; FMN 200 µM where present
Summary of the method: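 The apparent Kd comes from binding curves fitted cluster by cluster, filtered, and summarised as a median. Those curves followed SNAP-549-labelled MS2 coat protein from 0.7 or 1.5 nM, doubling to 3 µM, on Illumina sequencing-chip clusters where stalled E. coli RNA polymerase had transcribed the designs, without and then with constant ligand. The buffer was 100 mM Tris-HCl pH 7.5, 80 mM KCl, 4 mM MgCl2, BSA, DTT, yeast tRNA and Tween-20, and green signal was normalised to red-channel RNA signal and control-cluster median Fmax.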

[1] = designed as: OFF switch for flavin mononucleotide, no ligand
[2] = ligand present: flavin mononucleotide, designed as: OFF switch for flavin mononucleotide
[3] = designed as: ON switch for flavin mononucleotide, no ligand
[4] = ligand present: flavin mononucleotide, designed as: ON switch for flavin mononucleotide

Sequence	apparent Kd [1] [nM]	apparent Kd [2] [nM]	apparent Kd [3] [nM]	apparent Kd [4] [nM]
GUGUUUGAUGAGGAUAUCGCUGUGGGUACACAGCGAGAAGGCAUUACAUGAGGAUCACCCAUGUAGUGUGGGUU	24	105		
AGUCGGAGCAGAGGAUAUAUACAUGAGGAUCACCCAUGUAAAUGAAUGAGCUGGAAACAGCAUGUAUAGAAGGCUGCUCCGACA	113	303		
AUGUGACGGUGCGCAUGUGGACGGAGAAGGCAGACAUGAGGAUCACCCAUGUGAGCCUGCUAUUCUGAGGAUAUCCGUUCGCAC	31.7	158		
CUGUUAUAGGUCCAGAAUUACAACAUGAGGAUCACCCAUGUGCAGGAUAUCGGGAUAAUAAACGACGAGAAGGGCAUAGUCACG	16.9	24.5		
GUAGCAUACUGAGGAUAUUCAUACCGGAAACGGACAUGAGGAUCACCCAUGUUAUAUAAAUAUUUGGAGAAGGCAGAAUGCUAC			19.4	13.2
AUAUCUAUGUAAGGAUAUAGAUGGUAUACGCCUCCGACAUGAGGAUCACCCAUGUUAUAUUUUGUCUAGAAGGUACAUUGUCGG			383	305
GGGUUUGGUGUGAGGAUAUGUUUGGGUAAACCCGGGCAGAAGGCACAUGAGGAUCACCCAUGUAAGCCGGGCCC	14.9	14.7		
GUCUACCUAGGAUAUACAUGAGGAUCACCCAUGUAAAGUUUCGUAAAAAGAUAAUCGAGUAGAAGGAGGUGGAU	20.3	20.9		
UUAUUUAUACAAGGAUAUCUAUUGUUAAUUCGACUUACAUGAGGAUCACCCAUGUUUUUAUGUUUAGAGAAGGUGUAAUUUCUG			25.8	26.4
CUGUGACGGUGCGCAAGUGGACGGAGAAGGGACACAUGAGGAUCACCCAUGUGGGCCUGCUAUUGUCAGGAUAUCCGUUCGUAC	6.26	6.62		
GAAAAGGUAGGAUAUACGAAAAAAAAGGGUAGAAAAAAUACACAUGAGGAUCACCCAUGUAGAAGGACCAAAAG	31.5	130		
CAGUACUGAGGAUAUACAUGAGGAUCACCCAUGUCUUAAAAGUAGGAUACUACUAUUAGUAGAAGGCAGUACUG	13.2	34.9		
CUUUUUUUUGUGAGGAUAUACUGUUAUUAAAGUUAGUAGAAGGUACAUGAGGAUCACCCAUGUUAAUUACUUUA	14.2	13.8		
UCUACGUAAAUUCAUCAAUACAGAAAGGAUAUGAAAUACAUGAGGAUCACCCAUGUGCAUGGGAAUUAGAAGGUUCAAUUAACU	202	104		
GACCCAAAUGAGAAGGUGUGUAUAAAUUAUGUACAAGGAUAUCGGUCGAGCGUGUUGACAUGAGGAUCACCCAUGUUGUGGGUU			139	56.2
GGUACUCAAAGAGUACUUGGUCGAACAUGAGGAUCACCCAUGUAGGAUAUACAAAGCAAGAAGUAGUAGAAGGACAUGUGCAGC	12.9	16.2		
CUGAGCUGAGGAUAUACAUGAGGAUCACCCAUGUGUUCCAGCUUGGGUACAGGCACAUGUAGAAGGCAGUUCGG	55.1	21.4		
GGCGACCUAGGAUAUACAUGAGGAUCACCCAUGUUUAUCUAAUAGAUGAAGACGGGUUGUAGAAGGAGGAAAAU	15.6	19.4		
CACGGCAUCGGAGGAUAUACAUGAGGAUCACCCAUGUGGGUUGUACGCCGUGUAGAAGGCCGAGACCACCUUCUAGCUGGGAAG	11.7	33.1		
CCACUCGAGCAGAAGGCAAUGAGGGUUAUACAUUGAGGAUAUGCUACGUAUGUGGUACAUGAGGAUCACCCAUGUAGCCUAUCU			389	21.3
UCAUGUUAGCAGGAUAUGCUAUUUAUUUUUUAUGCAGAAGGGCUUACAUGAGGAUCACCCAUGUGUUAGGUUUU	41.8	21.1		
UAUUACAGAUAAGGAUAUCGACAUGAGGAUCACCCAUGUAUUUGGGAAUGUUUACUGAAUUCUUACGAGAAGGUAUACGUACUU	154	118		
ACAUUUAAUACAGGAUAUGUUAGUAUACAGUAGAUUGGUUAUUACACAACAACAGAAGGGUAGUACAUGAGGAUCACCCAUGUA			15.6	12.1
AAAAAAAAAUCUCAGGAUAUAGAUUAUAGAACAUGAGGAUCACCCAUGUAGUGAAAGAAGAAAAACUAGAAGGGAGGAAAAAAAAA			100	66.6
GCAUGAGACUAAGGAUAUGAUGUACCUAUAUGUGACAUGAGGAUCACCCAUGUGGUAAGUAUGAUUCAGAAGGUAGAGAUAUGC			67.8	28.3
AAGGACUGUAAUAAUGUAGAAAUACAUGAGGAUCACCCAUGUAAGGAUAUCGUCAGGAAUACUGACGAGAAGGUACAUCAGUCC		25.8		
UAGGUUCGAGGAUAUACAUAGAUACAGAUACAUGUAGACGUACAUGAGGAUCACCCAUGUAGAAGGCGAAUAUA	80.9	186		
ACGACGAAAGUCGAACGAUGUAGCAGAAGGACAUGAGGAUCACCCAUGUCAGCUGUAACAGCCAUGUAGGAUAUGCUACAUCGU	4.29	5.41		

Sequence	apparent Kd [1] [nM]	apparent Kd [2] [nM]	apparent Kd [3] [nM]	apparent Kd [4] [nM]
ACGUGUAAUACAGGAUAUGUAUUGGAUUAAUCAACCAGUUAUUAAGUAACGACAGAAGGGUAUACAUGAGGAUCACCCAUGUUA	24.2	20.2		
GGACGUCACAUCUACAUGAGGAUCACCCAUGUCUCUUGAGAUGAGGAUAUGUAUACGAAUCGUUUAUAGAAGGCAUGGACGUCC			348	325
CGUAUGAUGUCAGGAUAUGACGCUGAGAGCACGUCAGAAGGGACAUGAGGAUCACCCAUGUUGGGCUAAUGAAGCUAUGGCACU	14.6	43.5		
AAAGCACGAGGAUAUACAUGAGGAUCACCCAUGUAUAACCAACAUAGGUGAUCCUCAUGUAGAAGGCGUGCAAA	18.6	18.4		
AAAUUGGUAGAGGAUAUCGGAUAGGAUUUACUGCGAGAAGGCUGCACAUGAGGAUCACCCAUGUUCUGUUGGGA	123	152		
CGCACGAGGCAAGGAUAUGCUGACAUGAGGAUCACCCAUGUGAGCAUGGGUCUGGUACGGGAUCAGCAGAAGGUGCACCGAGGU	18.5	18.8		
CUUUUGUGAGGAUAUCAGUAGUAAAAUAAUAAAAUAACUACUGAGAAGGCACAUGAGGAUCACCCAUGUUCCUC	32.5	161		
GCACUGGAUGUAGGAUAUCAGGACGAUAAGUCCUGAGAAGGACAUGAGGAUCACCCAUGUGACUCAUAACCAGUGCAUAAUAUA	27	142		
GCCGCACAUGAGGAUCACCCAUGUAAUUACAUGGGAGGAUAUCAGUGCUCGAAAGAGCACUGAGAAGGCCUGAGGC			81.3	1070
UUGAUAAAUUAGAAGGCGAGAUAAAAUACAAUAAACAUGAGGAUCACCCAUGUGUACCCAUGUUUUGAGGAUAUAGACAUUUAU			922	399
GAUAGGACAGAGAAGGACGUAGCUAGAGAUACUAGCAUUAAGUCCUCAACAUGAGGAUCACCCAUGUAGGAUAUCUGUCCUAUC	6.23	6.71		
GCGUACAUAUCAGGAUAUCAUAUAAUUGUUUAUCUCAGUGUAUACAUGAGGAUCACCCAUGUUCUUGAGAAGGGAUAUGUACGC	8.24	8.68		
GCGUUCUUGUAGAAGGUACAUACGACAUCUUAUAAACGCAUGACACAUGAGGAUCACCCAUGUUGUAAGGAUAUACAUGAACGC			8.88	8.05
CUGUUAUAGGUCCAGAAUUACAACAUGAGGAUCACCCAUGUGCAGGAUAUCGGGUUAAUAAACGACGAGAAGGGCAUAGUCACG	35.6	104		
GCUACAUAUAUUAAGUAUGAUUAACUAGAAGGUAGAUACAUGAGGAUCACCCAUGUUAAGAGUUCUAAGGAUAUAGUUUGUAGC			113	56.6
UAUUUGUGAGGAUAUGAGUCGUAGAACAAUAGUACUACGUCUCAGAAGGUACAUGAGGAUCACCCAUGUUCCUC	19	28		
UGAUCGAGAGAUCUUAGAUUCUGGUAGGAUAUACAUUAUAUAAGAUAUACAUGAGGAUCACCCAUGUAGAAGGACUAGAGUCUA	6.47	7.39		
GCAUAUAUAUAAGGAUAUGCAUCACUGAGAAAUUUAGUGAGGAAGAUCACAUGAGGAUCACCCAUGUAGAAGGUAUAUAUGUGC	8.18	46		
UUGCGACAUGAGGAUCACCCAUGUCAGGAUAUAUUGUAGAAACUGGUUGCGACCAGGCGUAGAAGGGACAUGGC	28.6	37.7		
AAUACGUCAGGAUAUCUGAUGUCUAACUUCGGUUAGACAUCAGAGAAGGGACAUGAGGAUCACCCAUGUAUAAA	51.1	44.9		
AGAUUCAUGGCCCGUUCGGGCUCACAUGAGGAUCACCCAUGUGAGGAUAUGAUGUACCUGAUUCAUCAGAAGGCGCAUGCGAAA	7.69	20.8		
AAAAAACAUGAGGAUCACCCAUGUGAGGAUAUCCAAAAGUUAAAGAAAAAGACGAAAAGGAGAAGGCGCAAAAA	109	82		
UGAUAGGACAGAGGAUAUACAGAUAGGAUCUACUAUCAAACAGUCCUGACAUGAGGAUCACCCAUGUAGAAGGCUGUCCUAUCU	22.7	98.8		
CCUAGAUAGGGAGGAUAUCACGACCAUCCCGGCGAUCCAACUACAUGAGGAUCACCCAUGUGGUGUGAGAAGGCCCAAUAAUAG	220	75.4		
ACUUUAUUUGAGAAGGUGAAGUGGAAACAUGAGGAUCACCCAUGUAAUAGGAAGCCUAUUUUUAUCAAGGAUAUCAAAUAAAGA			7.89	7.86
GCCAUCGUAUGAGGAUAUGGCACCGAAACGGUGCCAGAAGGCAUGUCAAUAGACAUGAGGAUCACCCAUGUGUUAUCGAUGGCC			84.9	11.7
GCGUUUUAUGCAGGAUAUUGUAAUUUAUUACUACAAGAAGGGCAAUACAUGAGGAUCACCCAUGUCAGCAUGGUUUUUAAGUUC	20.4	25.9		
